Data: ChEMBL document CHEMBL1136992, “Further studies at neuropeptide s position 5: discovery of novel neuropeptide S receptor antagonists” (J Med Chem, 2009)
Activity calls are given as the source filed them. The calls are words filed in the database; no cut-off is given here. Square brackets hold non-standard residues; d marks the D form. Peptide text beside a SMILES is read from it. * marks the point of attachment. d(tBuAla) = CC(C)(C)C[C@@H](N)C(=O)O; dPhg = N[C@@H](C(=O)O)c1ccccc1; dNva = CCC[C@@H](N)C(=O)O; tBu = CC(C)(C)*

Assays:
[1] = target: T1, Neuropeptide S receptor (Mus musculus) (UniProt Q8BZP8); test: Antagonist activity at mouse NPSR expressed in HEK293 cells assessed as inhibition of NPS-induced response; format: functional, cell-based
T1 sequence (whole entry): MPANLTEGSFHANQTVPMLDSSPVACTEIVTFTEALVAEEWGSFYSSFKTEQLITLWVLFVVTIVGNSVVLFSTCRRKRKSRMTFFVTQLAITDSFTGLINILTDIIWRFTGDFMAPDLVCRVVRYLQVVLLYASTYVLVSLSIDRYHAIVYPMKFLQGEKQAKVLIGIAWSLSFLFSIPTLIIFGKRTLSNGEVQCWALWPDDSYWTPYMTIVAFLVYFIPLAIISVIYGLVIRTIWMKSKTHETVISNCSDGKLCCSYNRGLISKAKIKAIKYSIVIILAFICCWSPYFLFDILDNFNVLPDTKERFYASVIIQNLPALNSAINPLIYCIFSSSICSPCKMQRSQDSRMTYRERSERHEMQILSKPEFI
Outline: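 HEK293 cells stably expressing mouse NPSR, calcium mobilization. Inhibition response curves to test peptides against 30 nM NPS, run at 37 °C with three up-and-down mixing cycles right after antagonist injection to aid diffusion. Mean of at least four separate experiments performed in duplicate.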

[2] = target: T2, Neuropeptide S receptor (Homo sapiens) (UniProt Q6W5P4); conditions: HEK293
T2 sequence (whole entry): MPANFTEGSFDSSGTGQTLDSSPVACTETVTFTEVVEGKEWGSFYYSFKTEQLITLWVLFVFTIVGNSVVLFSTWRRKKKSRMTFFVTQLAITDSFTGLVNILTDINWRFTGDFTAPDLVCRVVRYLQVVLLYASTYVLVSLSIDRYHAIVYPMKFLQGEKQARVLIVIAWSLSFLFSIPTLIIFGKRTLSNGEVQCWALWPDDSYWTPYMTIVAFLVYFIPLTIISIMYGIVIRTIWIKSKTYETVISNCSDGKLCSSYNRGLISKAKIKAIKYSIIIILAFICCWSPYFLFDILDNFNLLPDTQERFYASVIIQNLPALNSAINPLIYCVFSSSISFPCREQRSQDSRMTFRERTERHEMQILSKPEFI

Neuropeptide S receptor = target: T3, Neuropeptide S receptor (Mus musculus, UniProt Q8BZP8); test: Agonist activity at mouse NPSR expressed in HEK293 cells by calcium mobilization assay; format: functional, cell-based
T3 sequence (Q8BZP8 whole entry): T1 sequence (whole entry)
Outline: (§1)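 HEK293 cells stably expressing mouse NPSR; intracellular calcium mobilization measured after peptide addition, concentration-response curves giving pEC50 and Emax as % over basal. Mean of at least four separate experiments performed in duplicate.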

[3] = target: T1, Neuropeptide S receptor (Mus musculus); test: Agonist activity at mouse NPSR expressed in HEK293 cells up to 10 uM by calcium mobilization assay; format: functional, cell-based; outline: as §1

| Compound | EC50 (Neuropeptide S receptor) [nM] | other results |
| --- | --- | --- |
| CSCC[C@H](NC(=O)CNC(=O)[C@@H](NC(=O)CNC(=O)[C@@H](NC(=O)[C@@H](CSC(C)(C)C)NC(=O)[C@H](CC(N)=O)NC(=O)[C@H](CCCNC(=N)N)NC(=O)[C@H](Cc1ccccc1)NC(=O)[C@@H](N)CO)C(C)C)[C@@H](C)O)C(=O)N[C@@H](CCCCN)C(=O)N[C@@H](CCCCN)C(=O)N[C@H](C(=O)N[C@@H](CO)C(=O)N[C@@H](Cc1ccccc1)C(=O)N[C@@H](CCC(N)=O)C(=O)N[C@@H](CCCNC(=N)N)C(=O)N[C@@H](C)C(=O)N[C@@H](CCCCN)C(=O)N[C@@H](CO)C(=O)O)[C@@H](C)O (H-SFRN[dC](tBu)VGTGMKKTSFQRAKS-OH) |  | pKb [1]: 6.5 |
| O=C(NCc1ccc(F)cc1)N1CCN2C(=O)OC(c3ccccc3)(c3ccccc3)C2C1 (centres undefined) |  | pKb [2]: 7.5 |
| CSCC[C@H](NC(=O)CNC(=O)[C@@H](NC(=O)CNC(=O)[C@@H](NC(=O)[C@H](NC(=O)[C@H](CC(N)=O)NC(=O)[C@H](CCCN=C(N)N)NC(=O)[C@H](Cc1ccccc1)NC(=O)[C@@H](N)CO)c1ccccc1)C(C)C)[C@@H](C)O)C(=O)N[C@@H](CCCCN)C(=O)N[C@@H](CCCCN)C(=O)N[C@H](C(=O)N[C@@H](CO)C(=O)N[C@@H](Cc1ccccc1)C(=O)N[C@@H](CCC(N)=O)C(=O)N[C@@H](CCCN=C(N)N)C(=O)N[C@@H](C)C(=O)N[C@@H](CCCCN)C(=O)O)[C@@H](C)O (H-SFRN[dPhg]VGTGMKKTSFQRAK-OH) | 661 |  |
| CSCC[C@H](NC(=O)CNC(=O)[C@@H](NC(=O)CNC(=O)[C@@H](NC(=O)[C@H](NC(=O)[C@H](CC(N)=O)NC(=O)[C@H](CCCNC(=N)N)NC(=O)[C@H](Cc1ccccc1)NC(=O)[C@@H](N)CO)C(C)C)C(C)C)[C@@H](C)O)C(=O)N[C@@H](CCCCN)C(=O)N[C@@H](CCCCN)C(=O)N[C@H](C(=O)N[C@@H](CO)C(=O)N[C@@H](Cc1ccccc1)C(=O)N[C@@H](CCC(N)=O)C(=O)N[C@@H](CCCNC(=N)N)C(=O)N[C@@H](C)C(=O)N[C@@H](CCCCN)C(=O)N[C@@H](CO)C(=O)O)[C@@H](C)O (H-SFRN[dV]VGTGMKKTSFQRAKS-OH) |  | pKb [1]: 6.54; Emax [3]: inactive |
| H-SFRNGVGTGMKKTSFQRAKS-OH [NEUROPEPTIDE S] | 4.79 |  |
| CSCC[C@H](NC(=O)CNC(=O)[C@@H](NC(=O)CNC(=O)[C@@H](NC(=O)[C@H](NC(=O)[C@H](CC(N)=O)NC(=O)[C@H](CCCNC(=N)N)NC(=O)[C@H](Cc1ccccc1)NC(=O)[C@@H](N)CO)[C@H](C)O)C(C)C)[C@@H](C)O)C(=O)N[C@@H](CCCCN)C(=O)N[C@@H](CCCCN)C(=O)N[C@H](C(=O)N[C@@H](CO)C(=O)N[C@@H](Cc1ccccc1)C(=O)N[C@@H](CCC(N)=O)C(=O)N[C@@H](CCCNC(=N)N)C(=O)N[C@@H](C)C(=O)N[C@@H](CCCCN)C(=O)O)[C@@H](C)O (H-SFRN[dT]VGTGMKKTSFQRAK-OH) | 794 |  |
| CCC[C@@H](NC(=O)[C@H](CC(N)=O)NC(=O)[C@H](CCCN=C(N)N)NC(=O)[C@H](Cc1ccccc1)NC(=O)[C@@H](N)CO)C(=O)N[C@H](C(=O)NCC(=O)N[C@H](C(=O)NCC(=O)N[C@@H](CCSC)C(=O)N[C@@H](CCCCN)C(=O)N[C@@H](CCCCN)C(=O)N[C@H](C(=O)N[C@@H](CO)C(=O)N[C@@H](Cc1ccccc1)C(=O)N[C@@H](CCC(N)=O)C(=O)N[C@@H](CCCN=C(N)N)C(=O)N[C@@H](C)C(=O)N[C@@H](CCCCN)C(=O)O)[C@@H](C)O)[C@@H](C)O)C(C)C (H-SFRN[dNva]VGTGMKKTSFQRAK-OH) | 2690 |  |
| CSCC[C@H](NC(=O)CNC(=O)[C@@H](NC(=O)CNC(=O)[C@@H](NC(=O)[C@@H](CC(C)(C)C)NC(=O)[C@H](CC(N)=O)NC(=O)[C@H](CCCN=C(N)N)NC(=O)[C@H](Cc1ccccc1)NC(=O)[C@@H](N)CO)C(C)C)[C@@H](C)O)C(=O)N[C@@H](CCCCN)C(=O)N[C@@H](CCCCN)C(=O)N[C@H](C(=O)N[C@@H](CO)C(=O)N[C@@H](Cc1ccccc1)C(=O)N[C@@H](CCC(N)=O)C(=O)N[C@@H](CCCN=C(N)N)C(=O)N[C@@H](C)C(=O)N[C@@H](CCCCN)C(=O)O)[C@@H](C)O (H-SFRN[d(tBuAla)]VGTGMKKTSFQRAK-OH) | 1660 |  |
